Experimental data reported in ChEMBL document CHEMBL1287740, “Synthesis and bio-evaluation of alkylaminoaryl phenyl cyclopropyl methanones as antitubercular and antimalarial agents” (Bioorg Med Chem, 2010).
Values after ≈ are worked out from the molar mass of the structure shown. Active and inactive are the calls of the source. The rule behind the calls is not given here.

Key:
[1] = tested on: Mycobacterium tuberculosis; experiment: Antimicrobial activity against Mycobacterium tuberculosis H37Rv after 30 days by agar microdilution method; assay type: functional
Summary of the method: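 Twofold dilutions of compound in DMSO incorporated into Middlebrook 7H10 medium with OADC supplement in slanted tubes, preincubated 37 °C for 24 h, then streaked with H37Rv harvested from L-J medium into 0.85% saline with 0.05% Tween-80 (5 × 10^5 bacilli per tube). Incubated at 37 °C; MIC = lowest concentration giving complete inhibition of colonies versus drug-free control.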

[2] = Selectivity index, ratio of CC50 for african green monkey (Cercopithecus aethiops) Vero cells to IC50 for Plasmodium falciparum 3D7; assay type: functional
Summary of the method: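 Ratio of Vero CC50 (resazurin fluorescence after 72 h exposure) to P. falciparum 3D7 IC50 (radiolabelled hypoxanthine uptake; 24 h compound exposure, then 48 h with label).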

Plasmodium falciparum [3] = experiment: Antimalarial activity against Plasmodium falciparum 3D7 assessed as maturation of schizonts after 24 to 32 hrs by microdilution method; assay type: functional
Summary of the method: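 P. falciparum 3D7 (chloroquine sensitive); twofold serial dilutions in complete RPMI 1640 from 10 mg/ml DMSO stocks, parasitized RBCs added (final hematocrit 3–4%, 1.0–2.0% parasitaemia, >95% rings). Incubated 24–32 h at 37 °C with 5% CO2. Thin smears stained with 15% Giemsa; schizont maturation scored against controls to give MIC.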

Plasmodium falciparum [4] = experiment: Antimalarial activity against Plasmodium falciparum 3D7 assessed as radiolabeled hypoxanthine uptake after 48 hrs by scintillation counting; assay type: functional, organism-based; settings: 3D7, 48 h
Summary of the method: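 Chloroquine-sensitive P. falciparum 3D7 asynchronous culture at 0.5% parasitaemia and 1.5% hematocrit, exposed to compounds for 24 h at 37 °C in CO2. Radiolabelled hypoxanthine (0.5 µCi/well) then added and incubation continued 48 h. Cells harvested onto filter paper, and radioactivity counted by scintillation β-counter. IC50 derived from hypoxanthine uptake.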

[5] = Cytotoxicity against african green monkey Vero cells after 72 hrs; assay type: cell-based; settings: chlorocebus sabaeus
Summary of the method: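 Vero (C1008 monkey kidney) cells grown in MEM + 15% FBS, 5% CO2, 37 °C. Trypsinized cells at 1 × 10^5 cells/ml seeded and allowed to adhere overnight, then exposed to serial compound dilutions for 72 h. Resazurin added and fluorescence read after 4 h.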

Mycolicibacterium aurum [6] = experiment: Inhibition of type II fatty acid biosynthesis pathway in Mycobacterium aurum at 25 uM after 12 hrs by lacZ reporter assay relative to untreated control; assay type: functional
Summary of the method: (§1)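 Recombinant M. aurum lacZ reporter strains (kasA promoter or hsp60 promoter) grown in Sauton's medium with kanamycin at 37 °C to 0.5 OD600, diluted to 0.04–0.05 OD, equilibrated 2 h, then treated 12 h at 37 °C (10, 25, 50, 75 µM). Cells sonicated in PBS pH 7.2 and protein normalized by Bradford. β-gal measured with ONPG (4 mg/ml), 30 min at 37 °C, stopped with Na2CO3, OD 410 nm. Triplicates, relative to untreated control.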

Mycolicibacterium aurum [7] = experiment: Inhibition of type II fatty acid biosynthesis pathway in Mycobacterium aurum at 50 uM after 12 hrs by lacZ reporter assay relative to untreated control; assay type: functional; summary of the method: as §1
Mycolicibacterium aurum [8] = experiment: Inhibition of type II fatty acid biosynthesis pathway in recombinant Mycobacterium aurum carrying hsp60 promoter assessed as cell viability at 25 uM after 12 hrs by lacZ reporter assay relative to untreated control; assay type: functional
Summary of the method: (§2)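 M. aurum (recombinant reporter strains) grown in Sauton's medium with 0.05% Tween-80 and kanamycin to 0.6 OD600, diluted to 0.05 OD. 1 × 10^5 cells inoculated into 5 ml medium with varying compound concentrations, grown 12 h at 37 °C with shaking. Viable cells counted by 10-fold serial dilution plating on nutrient agar-Tween-kanamycin. % inhibition calculated with untreated colony count taken as 100%.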

Mycolicibacterium aurum [9] = experiment: Inhibition of type II fatty acid biosynthesis pathway in Mycobacterium aurum assessed as cell viability at 10 to 50 uM after 12 hrs by lacZ reporter assay relative to untreated control; assay type: functional, organism-based; summary of the method: as §2
Mycolicibacterium aurum [10] = experiment: Inhibition of type II fatty acid biosynthesis pathway in recombinant Mycobacterium aurum carrying hsp60 promoter assessed as beta-galactosidase activity at 14 uM after 12 hrs by lacZ reporter assay relative to untreated control; assay type: functional, organism-based
Mycolicibacterium aurum [11] = experiment: Inhibition of type II fatty acid biosynthesis pathway in recombinant Mycobacterium aurum carrying hsp60 promoter assessed as beta-galactosidase activity at 10 to 50 uM after 12 hrs by lacZ reporter assay relative to untreated control; assay type: functional, organism-based; summary of the method: as §1
Mycolicibacterium aurum [12] = experiment: Inhibition of type II fatty acid biosynthesis pathway in recombinant Mycobacterium aurum carrying hsp60 promoter assessed as cell viability at 75 uM after 12 hrs by lacZ reporter assay relative to untreated control; assay type: functional; summary of the method: as §2
Mycolicibacterium aurum [13] = experiment: Inhibition of type II fatty acid biosynthesis pathway in recombinant Mycobacterium aurum carrying hsp60 promoter assessed as cell viability at 10 uM after 12 hrs by lacZ reporter assay relative to untreated control; assay type: functional; summary of the method: as §2
Mycolicibacterium aurum [14] = experiment: Inhibition of type II fatty acid biosynthesis pathway in Mycobacterium aurum at 10 to 50 uM after 12 hrs by lacZ reporter assay relative to untreated control; assay type: functional, organism-based; summary of the method: as §1
Mycolicibacterium aurum [15] = experiment: Inhibition of type II fatty acid biosynthesis pathway in recombinant Mycobacterium aurum carrying hsp60 promoter assessed as cell viability at 10 to 50 uM after 12 hrs by lacZ reporter assay relative to untreated control; assay type: functional, organism-based; summary of the method: as §2
Mycolicibacterium aurum [16] = experiment: Inhibition of type II fatty acid biosynthesis pathway in recombinant Mycobacterium aurum carrying hsp60 promoter assessed as cell viability at 50 uM after 12 hrs by lacZ reporter assay relative to untreated control; assay type: functional; summary of the method: as §2

Row | SMILES | MIC [1] | Ratio CC50/IC50 [2] | MIC (Plasmodium falciparum [3]) | IC50 (Plasmodium falciparum [4]) | CC50 at 72 h [5] | inhibition at 25 µM (Mycolicibacterium aurum [6]) | inhibition at 50 µM (Mycolicibacterium aurum [7]) | also measured
1 | COc1ccc(CNc2ccc(C(=O)C3CC3c3ccc(Cl)cc3)cc2)cc1OC (stereo not drawn) | > 12.5 µg/mL | 52.73 | 10 µg/mL (≈ 23.7 µM) | 8 µg/mL (≈ 19 µM) | 422 µg/mL (≈ 1000 µM) |  |  | 
2 | CCCCCCCCNc1ccc(C(=O)C2CC2c2ccc(Cl)cc2)cc1 (stereo not drawn) | > 12.5 µg/mL | 100.53 | 10 µg/mL (≈ 26 µM) | 2.13 µg/mL (≈ 5.55 µM) | 214 µg/mL (≈ 558 µM) | 30.2% | 23.9% | 
3 | CCCCCCCNc1ccc(C(=O)C2CC2c2ccc(Cl)cc2)cc1 (stereo not drawn) | > 12.5 µg/mL | 4975 | 0.3 µg/mL (≈ 0.811 µM) | 0.08 µg/mL (≈ 0.216 µM) | 398 µg/mL (≈ 1080 µM) |  |  | inhibition (Mycolicibacterium aurum [6]): inactive; inhibition (Mycolicibacterium aurum [7]): inactive
4 | O=C(c1ccc(NCCn2cnc3ccccc32)cc1)C1CC1c1ccc(Cl)cc1 (stereo not drawn) | 12.5 µg/mL (≈ 30.1 µM) | 385.45 | 2 µg/mL (≈ 4.81 µM) | 0.74 µg/mL (≈ 1.78 µM) | 285 µg/mL (≈ 686 µM) | 1.03% | 16.9% | 
5 | CCCCCCCCCCCCNc1ccc(C(=O)C2CC2c2ccc(Cl)cc2)cc1 (stereo not drawn) | Insoluble | 37.08 | > 50 µg/mL | 10.4 µg/mL (≈ 23.6 µM) | 386 µg/mL (≈ 876 µM) | 27% | 32.7% | 
6 | CN1CCN(c2ccc(C(=O)C3CC3c3ccc(Cl)cc3)cc2)CC1 (stereo not drawn) | 6.25 µg/mL (≈ 17.6 µM) | 151.96 | 10 µg/mL (≈ 28.2 µM) | 0.54 µg/mL (≈ 1.52 µM) | 82.1 µg/mL (≈ 231 µM) |  | 0.17% | inhibition (Mycolicibacterium aurum [6]): inactive
7 | O=C(c1ccc(N2CCCCC2)cc1)C1CC1c1ccc(Cl)cc1 (stereo not drawn) | > 12.5 µg/mL | 46.99 | 10 µg/mL (≈ 29.4 µM) | 6.05 µg/mL (≈ 17.8 µM) | 284 µg/mL (≈ 836 µM) |  |  | 
8 | CCCCCCCC/C=C\CCCCCCCCNc1ccc(C(=O)C2CC2c2ccc(Cl)cc2)cc1 (stereo not drawn) | 12.5 µg/mL (≈ 23.9 µM) | 5.24 | > 50 µg/mL | 75.1 µg/mL (≈ 144 µM) | 393 µg/mL (≈ 753 µM) |  |  | 
9 | CCN(CC)CCCC(C)Nc1ccnc2cc(Cl)ccc12 (stereo not drawn) [CHLOROQUINE] |  |  | 0.05 µg/mL (≈ 0.156 µM) |  |  |  |  | 
10 | O=C(c1ccc(N2CCOCC2)cc1)C1CC1c1ccc(Cl)cc1 (stereo not drawn) | > 12.5 µg/mL | 149.92 | 10 µg/mL (≈ 29.3 µM) | 3.02 µg/mL (≈ 8.83 µM) | 453 µg/mL (≈ 1320 µM) | 29.8% | 3.81% | 
11 | O=C(/C=C/c1ccc(Cl)cc1)c1ccc(N2CCCCC2)cc1 | > 12.5 µg/mL | 26.3 | 50 µg/mL (≈ 153 µM) | 8.92 µg/mL (≈ 27.4 µM) | 235 µg/mL (≈ 720 µM) |  |  | 
12 | CN(C)CCCNc1ccc(C(=O)/C=C/c2ccc(Cl)cc2)cc1 |  | 9.25 | 1.56 µg/mL (≈ 4.55 µM) | 0.64 µg/mL (≈ 1.87 µM) | 5.92 µg/mL (≈ 17.3 µM) | 83.4% | 88.1% | inhibition at 25 µM (Mycolicibacterium aurum [8]): 85.4%; inhibition (Mycolicibacterium aurum [9]): Dose-dependent effect; inhibition (Mycolicibacterium aurum [10]): inactive; inhibition (Mycolicibacterium aurum [11]): inactive; inhibition at 75 µM (Mycolicibacterium aurum [12]): 99.6%; inhibition at 10 µM (Mycolicibacterium aurum [13]): 18.8%; inhibition (Mycolicibacterium aurum [14]): Dose-dependent effect; inhibition (Mycolicibacterium aurum [15]): Dose-dependent effect; inhibition at 50 µM (Mycolicibacterium aurum [16]): 88.7%
13 | O=C(c1ccc(N2CCCC2)cc1)C1CC1c1ccc(Cl)cc1 (stereo not drawn) | 12.5 µg/mL (≈ 38.4 µM) | 44.26 | > 50 µg/mL | 9.75 µg/mL (≈ 29.9 µM) | 431 µg/mL (≈ 1320 µM) |  |  | 
14 | CC(C)CCCC(C)Nc1ccc(C(=O)C2CC2c2ccc(Cl)cc2)cc1 (stereo not drawn) | > 12.5 µg/mL |  |  |  |  | 17.5% | 27.4% | 
15 | O=C(c1ccc(NCCn2cncn2)cc1)C1CC1c1ccc(Cl)cc1 (stereo not drawn) | 12.5 µg/mL (≈ 34.1 µM) | 11.7 | 10 µg/mL (≈ 27.3 µM) | 3.41 µg/mL (≈ 9.3 µM) | 39.9 µg/mL (≈ 109 µM) | 17.9% | 30.1% | 
